Reference: ChEMBL document CHEMBL2034979, “Design, synthesis and antiviral activity of novel quinazolinones” (Eur J Med Chem, 2012)

Legend:
[1] = Cytotoxicity against human TZM-bl cells at 10 uM after 48 hrs by MTT assay; format: cell-based
How it was run: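 TZM-bl cells plated and held 18 h at 37 °C, then exposed to compounds for 48 h. MTT (5 mg/mL stock, 20 µL per well) added and incubated 3 h at 37 °C. Plates shaken 10 min at room temperature. OD550 read against a 690 nm reference. Single test concentration of 10 µM.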

[2] = system: Tobacco mosaic virus; experiment: In vitro antiviral activity against TMV assessed as inhibition rate at 500 ug/mL; format: functional
[3] = system: Tobacco mosaic virus; experiment: In vivo antiviral activity against TMV assessed as viral inactivation effect at 500 ug/mL; format: functional
[4] = system: Tobacco mosaic virus; experiment: In vivo antiviral activity against TMV assessed as curative effect at 500 ug/mL; format: functional
[5] = system: Tobacco mosaic virus; experiment: In vivo antiviral activity against TMV assessed as protection effect at 500 ug/mL; format: functional
[6] = system: Human immunodeficiency virus; experiment: Antiviral activity against HIV infected in human TZM-bl cells at 10 uM after 48 hrs by luciferase-based reporter gene assay; format: functional; conditions: Human immunodeficiency virus 1, TZM-bl
How it was run: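 TZM-bl cells seeded at 10^4 cells/well. Next day, compounds were added at 10 µM with AZT and MK-0518 reference controls, then pseudotyped HIV-1 was added (final DMSO 2%). Plates were incubated 48 h at 37 °C in humidified CO2. Steady-Glo substrate was added, cells lysed 20 min in the dark, and luciferase luminescence was read.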

| SMILES | Activity [1] | inhibition at 500 µg/mL [2] | Activity [3] | Activity [4] | Activity [5] | inhibition at 10 µM [6] |
| --- | --- | --- | --- | --- | --- | --- |
| COc1c(C(=O)NCc2ccc(F)cc2)ccc2nc(-c3ccco3)n(C)c(=O)c12 | Non-toxic | 10% | 0% | 8.9% | 11.7% | 1.6% |
| Cc1nnc(C(=O)NC(C)(C)c2nc(C(=O)NCc3ccc(F)cc3)c(O)c(=O)n2C)o1 [RALTEGRAVIR] | – | – | – | – | – | 95.2% |
| Cn1c(-c2cccs2)nc2ccc(C(=O)NCc3ccc(F)cc3)c(O)c2c1=O | Non-toxic | 14.5% | 8.2% | 10.9% | 9.8% | 33.2% |
| COc1c(C(=O)NCc2ccc(F)cc2)ccc2nc(-c3ccc([N+](=O)[O-])cc3)n(C)c(=O)c12 | Non-toxic | – | – | – | – | -3.8% |
| CCCCc1nc2ccc(C(=O)NCc3ccc(F)cc3)c(O)c2c(=O)n1C | Non-toxic | – | – | – | – | 2.4% |
| Cn1c(-c2ccc([N+](=O)[O-])cc2)nc2ccc(C(=O)NCc3ccc(F)cc3)c(O)c2c1=O | Non-toxic | – | – | – | – | 77.5% |
| COc1c(C(=O)NCc2ccc(F)cc2)ccc2nc(-c3ccccn3)n(C)c(=O)c12 | Non-toxic | 21.3% | 29.4% | 17.6% | 19.5% | 44.6% |
| COc1c(C(=O)NCc2ccc(F)cc2)ccc2nc(Cc3ccc(F)cc3)n(C)c(=O)c12 | Non-toxic | 21.2% | 10.6% | 15.2% | 17.7% | -27.4% |
| COc1c(C(=O)NCc2ccc(F)cc2)ccc2nc(-c3cccs3)n(C)c(=O)c12 | Non-toxic | 0% | 20.4% | 9.4% | 12.7% | 25.1% |
| NC(=O)c1ncn([C@@H]2O[C@H](CO)[C@@H](O)[C@H]2O)n1 [RIBAVIRIN] | – | 38.5% | 34.2% | 32.7% | 39.6% | – |
| CCCCc1nc2ccc(C(=O)NCc3ccc(F)cc3)c(OC)c2c(=O)n1C | Non-toxic | – | – | – | – | 19.1% |
| Cn1c(-c2ccc(F)cc2)nc2ccc(C(=O)NCc3ccc(F)cc3)c(O)c2c1=O | Non-toxic | – | – | – | – | 68.4% |
| COc1c(C(=O)NCc2ccc(F)cc2)ccc2c1C(=O)N(C)C(c1cccs1)N2 (centres undefined) | Non-toxic | 16.3% | 13.7% | 0% | 5.4% | 17.5% |
| COc1c(C(=O)NCc2ccc(F)cc2)ccc2nc(Cc3ccc([N+](=O)[O-])cc3)n(C)c(=O)c12 | Non-toxic | – | 0% | 0% | 12.4% | -33.8% |
| CCCCC1Nc2ccc(C(=O)NCc3ccc(F)cc3)c(OC)c2C(=O)N1C (centres undefined) | Non-toxic | – | – | – | – | 3.2% |
| Cn1c(Cc2ccc([N+](=O)[O-])cc2)nc2ccc(C(=O)NCc3ccc(F)cc3)c(O)c2c1=O | Non-toxic | 18.4% | 12.7% | 13.3% | 16.8% | 29% |
| COc1c(C(=O)NCc2ccc(F)cc2)ccc2c1C(=O)N(C)C(c1ccco1)N2 (centres undefined) | Non-toxic | 7.5% | 8.2% | 0% | 0% | 8.1% |
| COc1c(C(=O)NCc2ccc(F)cc2)ccc2c1C(=O)N(C)C(c1ccc([N+](=O)[O-])cc1)N2 (centres undefined) | Non-toxic | 19.5% | 18.9% | 15% | 20.3% | 64.9% |
| COc1c(C(=O)NCc2ccc(F)cc2)ccc2nc(-c3ccc(F)cc3)n(C)c(=O)c12 | Non-toxic | – | 13.3% | 8.2% | 7.4% | 27.6% |
| COc1c(C(=O)NCc2ccc(F)cc2)ccc2c1C(=O)N(C)C(Cc1ccc(F)cc1)N2 (centres undefined) | Non-toxic | – | – | – | – | 15.6% |
| COc1c(C(=O)NCc2ccc(F)cc2)ccc2c1C(=O)N(C)C(c1ccc(F)cc1)N2 (centres undefined) | Non-toxic | 24.2% | 30.4% | 26.3% | 28.9% | 31% |
| Cn1c(-c2ccccn2)nc2ccc(C(=O)NCc3ccc(F)cc3)c(O)c2c1=O | Non-toxic | – | – | – | – | -11% |
| COc1c(C(=O)NCc2ccc(F)cc2)ccc2c1C(=O)N(C)C(Cc1ccc([N+](=O)[O-])cc1)N2 (centres undefined) | Non-toxic | – | – | – | – | -17.7% |
| Cn1c(-c2ccco2)nc2ccc(C(=O)NCc3ccc(F)cc3)c(O)c2c1=O | Non-toxic | – | – | – | – | -9.2% |
| Cc1cn([C@H]2C[C@H](N=[N+]=[N-])[C@@H](CO)O2)c(=O)[nH]c1=O [ZIDOVUDINE] | – | – | – | – | – | 98.1% |
| COc1c(C(=O)NCc2ccc(F)cc2)ccc2c1C(=O)N(C)C(c1ccccn1)N2 (centres undefined) | Non-toxic | 0% | 15.2% | 0% | 8.7% | 9.9% |
| Cn1c(Cc2ccc(F)cc2)nc2ccc(C(=O)NCc3ccc(F)cc3)c(O)c2c1=O | Non-toxic | – | – | – | – | 49.5% |
